Data as given in ChEMBL document CHEMBL1821687, “Discovery, synthesis, and biological evaluation of novel SMN protein modulators” (J Med Chem, 2011).

Assays:
Brain [1] = test: Half-life in brain of Swiss albino mouse at 30 mg/kg, po; type: ADME, organism-based; set-up: dose 30 mg/kg, route oral; details: in vivo
How it was run: (§1)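 Male Swiss Albino mice received a single 30 mg/kg oral gavage dose. Compound levels were measured in plasma and brain over time, and PK parameters were derived from the concentration–time data.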

[2] = Plasma concentration in Swiss albino mouse at 30 mg/kg, po after 24 hrs; type: ADME, organism-based; set-up: dose 30 mg/kg, route oral; how it was run: as §1
Plasma [3] = test: Cmax in plasma of Swiss albino mouse at 30 mg/kg, po; type: ADME, organism-based; set-up: dose 30 mg/kg, route oral; details: in vivo; how it was run: as §1
Plasma [4] = test: Free plasma concentration in Swiss albino mouse at 30 mg/kg, po after 12 hrs; type: ADME, organism-based; set-up: dose 30 mg/kg, route oral; details: in vivo
Plasma [5] = test: Free plasma concentration in Swiss albino mouse at 30 mg/kg, po after 0.083 hr; type: ADME, organism-based; set-up: dose 30 mg/kg, route oral; details: in vivo
[6] = Plasma concentration in Swiss albino mouse at 30 mg/kg, po after 4 hrs; type: ADME, organism-based; set-up: dose 30 mg/kg, route oral; how it was run: as §1
Brain [7] = test: Drug level in Swiss albino mouse brain at 30 mg/kg, po after 2 hrs; type: ADME, organism-based; set-up: dose 30 mg/kg, route oral; details: in vivo; how it was run: as §1
[8] = Plasma protein binding in Swiss albino mouse at 30 mg/kg, po; type: ADME, organism-based; set-up: dose 30 mg/kg, route oral; details: read-out: PPB (converted)
Brain [9] = test: Drug level in Swiss albino mouse brain at 30 mg/kg, po after 8 hrs; type: ADME, organism-based; set-up: dose 30 mg/kg, route oral; details: in vivo; how it was run: as §1
[10] = Plasma concentration in Swiss albino mouse at 30 mg/kg, po after 8 hrs; type: ADME, organism-based; set-up: dose 30 mg/kg, route oral; how it was run: as §1
Caco-2 [11] = test: Apparent permeability from basolateral side to apical side of human Caco2 cells at 10 uM; type: ADME, cell-based; details: caco-2, 10 µM
Plasma [12] = test: AUC (infinity) in plasma of Swiss albino mouse at 30 mg/kg, po; type: ADME, organism-based; set-up: dose 30 mg/kg, route oral, time infinity; details: in vivo; how it was run: as §1
[13] = Plasma concentration in Swiss albino mouse at 30 mg/kg, po after 2 hrs; type: ADME, organism-based; set-up: dose 30 mg/kg, route oral; how it was run: as §1
[14] = Plasma concentration in Swiss albino mouse at 30 mg/kg, po after 0.083 hrs; type: ADME, organism-based; set-up: dose 30 mg/kg, route oral
Brain [15] = test: Drug level in Swiss albino mouse brain at 30 mg/kg, po after 4 hrs; type: ADME, organism-based; set-up: dose 30 mg/kg, route oral; details: in vivo; how it was run: as §1
[16] = target: T1, Luciferin 4-monooxygenase (Luciola lateralis, UniProt Q01158); test: Inhibition of fire fly luciferase; set-up: species or system Aquatica lateralis; details: read-out: IC50
T1 sequence (Q01158 whole entry): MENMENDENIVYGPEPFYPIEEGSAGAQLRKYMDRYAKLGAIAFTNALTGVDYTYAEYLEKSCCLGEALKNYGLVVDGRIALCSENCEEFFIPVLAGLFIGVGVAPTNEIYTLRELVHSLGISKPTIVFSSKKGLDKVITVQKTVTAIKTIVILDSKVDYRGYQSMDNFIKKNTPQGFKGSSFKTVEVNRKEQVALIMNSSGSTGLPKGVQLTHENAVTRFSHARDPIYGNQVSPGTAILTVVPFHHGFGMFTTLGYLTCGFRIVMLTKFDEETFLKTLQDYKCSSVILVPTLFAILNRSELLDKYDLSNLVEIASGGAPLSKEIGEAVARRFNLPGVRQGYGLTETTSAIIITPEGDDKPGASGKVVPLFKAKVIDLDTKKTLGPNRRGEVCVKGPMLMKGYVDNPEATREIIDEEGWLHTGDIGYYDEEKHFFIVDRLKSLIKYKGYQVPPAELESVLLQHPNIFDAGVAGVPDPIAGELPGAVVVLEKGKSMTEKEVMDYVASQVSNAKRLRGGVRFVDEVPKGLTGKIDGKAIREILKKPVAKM

Plasma [17] = test: Half-life in plasma of Swiss albino mouse at 30 mg/kg, po; type: ADME, organism-based; set-up: dose 30 mg/kg, route oral; details: in vivo; how it was run: as §1
[18] = Plasma concentration in Swiss albino mouse at 30 mg/kg, po after 0.25 hrs; type: ADME, organism-based; set-up: dose 30 mg/kg, route oral; how it was run: as §1
Caco-2 [19] = test: Apparent permeability from apical side to basolateral side of human Caco2 cells at 10 uM; type: ADME, cell-based; details: caco-2, 10 µM
Brain [20] = test: Tmax in brain of Swiss albino mouse at 30 mg/kg, po; type: ADME, organism-based; set-up: dose 30 mg/kg, route oral; details: in vivo; how it was run: as §1
Plasma [21] = test: Free plasma concentration in Swiss albino mouse at 30 mg/kg, po after 8 hrs; type: ADME, organism-based; set-up: dose 30 mg/kg, route oral; details: in vivo
Liver = test: Half-life in mouse liver microsome at 1 uM; type: ADME; details: microsomes
Plasma [22] = test: Free plasma concentration in Swiss albino mouse at 30 mg/kg, po after 4 hrs; type: ADME, organism-based; set-up: dose 30 mg/kg, route oral; details: in vivo
Brain [23] = test: Drug level in Swiss albino mouse brain at 30 mg/kg, po after 0.25 hr; type: ADME, organism-based; set-up: dose 30 mg/kg, route oral; details: in vivo; how it was run: as §1
[24] = Ratio of AUC in brain to AUC in plasma in Swiss albino mouse at 30 mg/kg, po; type: ADME, organism-based; set-up: dose 30 mg/kg, route oral; details: brain and plasma
How it was run: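 Single oral gavage dose of 30 mg/kg given to male Swiss Albino mice; compound concentrations measured in both plasma and brain, from which brain and plasma exposure parameters were derived; animals observed for behavioural disturbance throughout the study.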

[25] = target: Survival motor neuron protein (Homo sapiens) (UniProt Q16637); test: Activation of SMN expressed in HEK293 cells assessed as concentration required to reach 50% of maximum luciferase signal by SMN2-promotor driven luciferase reporter gene assay; type: cell-based
How it was run: (§2)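 HEK-293 cells stably carrying the SMN2 reporter construct, kept in DMEM with 10% FCS, glutamax, pyruvate, pen/strep and 200 µg/mL hygromycin, and assayed without hygromycin. 2,000 cells/well were plated and adhered overnight at 37 °C, 5% CO2. Compounds were added as a 7-point titration, 50 µM to 25 nM final, in 0.46% DMSO, for 30–36 h. OneGlo luminescence was normalized to 4.5 mM sodium butyrate (100%) and DMSO (0%).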

Plasma [26] = test: AUClast in plasma of Swiss albino mouse at 30 mg/kg, po; type: ADME, organism-based; set-up: time 0 - last, dose 30 mg/kg, route oral; details: in vivo; how it was run: as §1
Plasma [27] = test: Free plasma concentration in Swiss albino mouse at 30 mg/kg, po after 0.5 hr; type: ADME, organism-based; set-up: dose 30 mg/kg, route oral; details: in vivo
[28] = Plasma concentration in Swiss albino mouse at 30 mg/kg, po after 0.5 hrs; type: ADME, organism-based; set-up: dose 30 mg/kg, route oral; how it was run: as §1
Plasma [29] = test: Free plasma concentration in Swiss albino mouse at 30 mg/kg, po after 1 hr; type: ADME, organism-based; set-up: dose 30 mg/kg, route oral; details: in vivo
Brain [30] = test: Drug level in Swiss albino mouse brain at 30 mg/kg, po after 12 hrs; type: ADME, organism-based; set-up: dose 30 mg/kg, route oral; details: in vivo; how it was run: as §1
[31] = Plasma concentration in Swiss albino mouse at 30 mg/kg, po after 12 hrs; type: ADME, organism-based; set-up: dose 30 mg/kg, route oral; how it was run: as §1
[32] = target: Survival motor neuron protein (Homo sapiens) (UniProt Q16637); test: Activation of SMN in human fibroblast cells obtained from type 1 SMA patients assessed as protein punctuate bodies per 100 nuclei at 37 to 1000 nM relative to control; type: cell-based
Brain [33] = test: AUC (infinity) in brain of Swiss albino mouse at 30 mg/kg, po; type: ADME, organism-based; set-up: time infinity, dose 30 mg/kg, route oral; details: in vivo; how it was run: as §1
Brain [34] = test: Drug level in Swiss albino mouse brain at 30 mg/kg, po after 0.5 hr; type: ADME, organism-based; set-up: dose 30 mg/kg, route oral; details: in vivo; how it was run: as §1
Brain [35] = test: AUClast in brain of Swiss albino mouse at 30 mg/kg, po; type: ADME, organism-based; set-up: time 0 - last, dose 30 mg/kg, route oral; details: in vivo; how it was run: as §1
Plasma [36] = test: Free plasma concentration in Swiss albino mouse at 30 mg/kg, po after 2 hrs; type: ADME, organism-based; set-up: dose 30 mg/kg, route oral; details: in vivo
Plasma [37] = test: Free plasma concentration in Swiss albino mouse at 30 mg/kg, po after 24 hrs; type: ADME, organism-based; set-up: dose 30 mg/kg, route oral; details: in vivo
[38] = target: Survival motor neuron protein (Homo sapiens) (UniProt Q16637); test: Activation of SMN expressed in HEK293 cells assessed as rate of induction by SMN2-promotor driven luciferase reporter gene assay relative to basal level; type: cell-based; set-up: concentration or dose not given beside the values; how it was run: as §2
Plasma [39] = test: Tmax in plasma of Swiss albino mouse at 30 mg/kg, po; type: ADME, organism-based; set-up: dose 30 mg/kg, route oral; details: in vivo; how it was run: as §1
[40] = Plasma concentration in Swiss albino mouse at 30 mg/kg, po after 1 hr; type: ADME, organism-based; set-up: dose 30 mg/kg, route oral; how it was run: as §1
Brain [41] = test: Drug level in Swiss albino mouse brain at 30 mg/kg, po after 0.083 hr; type: ADME, organism-based; set-up: dose 30 mg/kg, route oral; details: in vivo
Brain [42] = test: Drug level in Swiss albino mouse brain at 30 mg/kg, po after 1 hr; type: ADME, organism-based; set-up: dose 30 mg/kg, route oral; details: in vivo; how it was run: as §1
Plasma [43] = test: Free plasma concentration in Swiss albino mouse at 30 mg/kg, po after 0.25 hr; type: ADME, organism-based; set-up: dose 30 mg/kg, route oral; details: in vivo
Brain [44] = test: Cmax in brain of Swiss albino mouse at 30 mg/kg, po; type: ADME, organism-based; set-up: dose 30 mg/kg, route oral; details: in vivo; how it was run: as §1
Brain [45] = test: Drug level in Swiss albino mouse brain at 30 mg/kg, po after 24 hrs; type: ADME, organism-based; set-up: dose 30 mg/kg, route oral; details: in vivo; how it was run: as §1

Sequence of Survival motor neuron protein (Homo sapiens) (Q16637 whole entry): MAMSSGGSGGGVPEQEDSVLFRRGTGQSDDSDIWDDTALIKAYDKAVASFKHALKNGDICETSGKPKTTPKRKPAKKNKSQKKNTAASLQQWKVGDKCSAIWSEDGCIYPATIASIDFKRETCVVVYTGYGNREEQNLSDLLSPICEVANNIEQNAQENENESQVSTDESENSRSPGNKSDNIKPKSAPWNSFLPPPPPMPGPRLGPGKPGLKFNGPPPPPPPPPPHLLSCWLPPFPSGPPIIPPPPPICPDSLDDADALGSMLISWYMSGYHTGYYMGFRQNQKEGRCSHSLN

## O=C(O)C1CCN(c2ncc(-c3ccc4c(c3)OCCCO4)s2)CC1
Brain [1]
  t1/2: 13.69 h
[2]
  concentration at 24 h: 4.36 µM
Plasma [3]
  Cmax: 44.4 µM
Plasma [4]
  Cp(f): 0.23 µM
Plasma [5]
  Cp(f): 2.26 µM
[6]
  concentration at 4 h: 10.8 µM
Brain [7]
  Drug uptake: 0.43 µmol/kg
[8]
  fraction unbound: 0.051
Brain [9]
  Drug uptake: 0.32 µmol/kg
[10]
  concentration at 8 h: 12.6 µM
Caco-2 [11]
  Papp: 44.1 ×10⁻⁶ cm/s
Plasma [12]
  AUC: 103094 ng·h/mL
[13]
  concentration at 2 h: 16.6 µM
[14]
  concentration at 0.083 h: 44.4 µM
Brain [15]
  Drug uptake: 0.36 µmol/kg
[16]
  IC50: 5 nM
Plasma [17]
  t1/2: 11.18 h
[18]
  concentration at 0.25 h: 41.7 µM
Caco-2 [19]
  Papp: 33.8 ×10⁻⁶ cm/s
Brain [20]
  Tmax: 0.25 h
Plasma [21]
  Cp(f): 0.64 µM
Liver
  t1/2: > 1 h
Plasma [22]
  Cp(f): 0.55 µM
Brain [23]
  Drug uptake: 1.23 µmol/kg
[24]
  Kp: 0.028
[25]
  Activity: 0.012 µM
Plasma [26]
  AUClast: 77768 ng·h/mL
Plasma [27]
  Cp(f): 2.1 µM
[28]
  concentration at 0.5 h: 41.1 µM
Plasma [29]
  Cp(f): 1.07 µM
Brain [30]
  Drug uptake: 0.13 µmol/kg
[31]
  concentration at 12 h: 4.57 µM
[32]
  Activity: 80%
Brain [33]
  AUC: 3115 ng·h/mL
Brain [34]
  Drug uptake: 1.14 µmol/kg
Brain [35]
  AUClast: 2167 ng·h/mL
Plasma [36]
  Cp(f): 0.85 µM
Plasma [37]
  Cp(f): 0.22 µM
[38]
  Activity: 325%
Plasma [39]
  Tmax: 4.98 min
[40]
  concentration at 1 h: 21 µM
Brain [41]
  Drug uptake: 0.48 µmol/kg
Brain [42]
  Drug uptake: 0.59 µmol/kg
Plasma [43]
  Cp(f): 2.13 µM
Brain [44]
  Cmax: 1.23 µmol/kg
Brain [45]
  Drug uptake: 0.13 µmol/kg
